{
  "source": "ChEMBL document CHEMBL1275429",
  "about": "“Pharmacodynamic characterization of ceftobiprole in experimental pneumonia caused by phenotypically diverse Staphylococcus aureus strains” (Antimicrob Agents Chemother, 2008)",
  "key": {"[1]": {"assay": "Cmax in neutropenic BALB/cAnNCr mouse infected with Staphylococcus aureus at 25 mg/kg, sc administered as single dose after 6 hrs of infection", "type": "ADME, organism-based", "set-up": "dose 25 mg/kg, route subcutaneous", "conditions": "in vivo", "how_it_was_run": "(§1)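 Neutropenic female mice (cyclophosphamide i.p. 250 mg/kg day −4, 100 mg/kg day −1) with HA-MRSA 56 pneumonia (oral inoculum, 10^7 CFU/ml in 3% mucin). Single s.c. dose in sterile water. Plasma by intracardiac puncture at 0.25–4 h, six mice per time point, stabilized with citric acid. Assayed by validated HPLC (LOQ 0.01 µg/ml). Parameters from one-compartment analysis.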"}, "[2]": {"assay": "AUC (0 to infinity) in neutropenic BALB/cAnNCr mouse infected with Staphylococcus aureus at 2.5 mg/kg, sc administered as single dose after 6 hrs of infection", "type": "ADME, organism-based", "set-up": "time infinity, dose 2.5 mg/kg, route subcutaneous", "conditions": "plasma", "how_it_was_run": "(§2)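 Female BALB/cAnNCr mice (7-9 weeks, 15-22 g) made neutropenic with cyclophosphamide, 250 mg/kg i.p. on day -4 and 100 mg/kg i.p. on day -1. Infected by oral aspiration of HA-MRSA 56 (10^7 CFU/ml in 3% mucin/saline). Single s.c. dose in sterile water given 6 h post-challenge. Plasma (EDTA, citric acid-stabilized) taken at 0.25-4 h, six mice per time point. Assayed by validated HPLC (LOQ 0.01 µg/ml); one-compartment analysis.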"}, "[3]": {"assay": "fAUC/MIC in neutropenic BALB/cAnNCr mouse plasma infected with Staphylococcus aureus at 1 to 25 mg/kg, sc administered 1 to 5 times/day after 24 hrs by HPLC", "type": "functional", "conditions": "route subcutaneous", "how_it_was_run": "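Exposure indices used free plasma drug, correcting with 19% mouse protein binding supplied by the sponsor. The regimens were s.c. 1–25 mg/kg given 1–5 times daily for 24 h to neutropenic mice with S. aureus pneumonia. MICs were determined in triplicate by CLSI broth microdilution. PK came from the single-dose HPLC study.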"}, "[4]": {"assay": "fT>MIC required for 80% inhibition of hospital acquired methicillin-resistant Staphylococcus aureus 56 infection in neutropenic BALB/cAnNCr mouse", "type": "functional", "how_it_was_run": "(§3)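 Same neutropenic murine pneumonia model, with 24-h lung log10 CFU change (5 mice per group; 1–25 mg/kg s.c., 1–5 times daily). […] ED50, ED80 and stasis exposures were taken from a sigmoid Emax fit for each isolate.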"}, "[5]": {"assay": "fT>MIC required for stasis inhibition of hospital acquired methicillin-resistant Staphylococcus aureus 152 infection in neutropenic BALB/cAnNCr mouse", "type": "functional", "how_it_was_run": "as §3"}, "[6]": {"assay": "fT>MIC required for stasis inhibition of methicillin-susceptible Staphylococcus aureus 25923 infection in neutropenic BALB/cAnNCr mouse", "type": "functional"}, "[7]": {"assay": "Elimination clearance in neutropenic BALB/cAnNCr mouse infected with Staphylococcus aureus at 25 mg/kg, sc administered as single dose after 6 hrs of infection", "type": "ADME, organism-based", "set-up": "dose 25 mg/kg, route subcutaneous", "conditions": "in vivo", "how_it_was_run": "as §1"}, "Staphylococcus aureus [8]": {"test_system": "Staphylococcus aureus", "assay": "Antimicrobial activity against methicillin-susceptible Staphylococcus aureus 29213 infected in BALB/cAnNCr mouse assessed as decrease in bacterial density in lungs at 1 to 25 mg/kg, sc administered as 1 to 5 times/day after 24 hrs […] relative to control", "type": "functional", "conditions": "route subcutaneous", "how_it_was_run": "(§4)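 Female BALB/cAnNCr mice (7–9 weeks) were made neutropenic with cyclophosphamide i.p. at 250 mg/kg on day −4 and 100 mg/kg on day −1. Under isoflurane, mice received an oral inoculum in 3% mucin/saline, with nostrils blocked until aspiration. Drug (1–25 mg/kg s.c., once to five times daily, water vehicle) or sham started 6 h post-inoculation. Lungs were harvested at 24 h, homogenized and plated on blood and Columbia agar at 35°C. Mean log10 CFU/ml was compared with the 0-h untreated baseline; 5 mice per group.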"}, "[9]": {"assay": "Elimination clearance in neutropenic BALB/cAnNCr mouse infected with Staphylococcus aureus at 2.5 mg/kg, sc administered as single dose after 6 hrs of infection", "type": "ADME, organism-based", "set-up": "dose 2.5 mg/kg, route subcutaneous", "conditions": "in vivo", "how_it_was_run": "as §2"}, "[10]": {"assay": "AUC (0 to infinity) in neutropenic BALB/cAnNCr mouse infected with Staphylococcus aureus at 25 mg/kg, sc administered as single dose after 6 hrs of infection", "type": "ADME, organism-based", "set-up": "time infinity, dose 25 mg/kg, route subcutaneous", "conditions": "plasma", "how_it_was_run": "as §1"}, "Staphylococcus aureus [11]": {"test_system": "Staphylococcus aureus", "assay": "Antimicrobial activity against community acquired methicillin-resistant Staphylococcus aureus 146 by broth microdilution method", "type": "functional", "how_it_was_run": "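Broth microdilution run in triplicate following CLSI guidelines. Isolates were stored at –80°C in double-strength skim milk and subcultured twice on Trypticase soy agar with 5% sheep blood before testing.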"}, "[12]": {"assay": "Cmax in neutropenic BALB/cAnNCr mouse infected with Staphylococcus aureus at 2.5 mg/kg, sc administered as single dose after 6 hrs of infection", "type": "ADME, organism-based", "set-up": "dose 2.5 mg/kg, route subcutaneous", "conditions": "in vivo", "how_it_was_run": "as §2"}, "Mus musculus": {"test_system": "Mus musculus", "assay": "Volume of distribution in neutropenic BALB/cAnNCr mouse infected with Staphylococcus aureus at 10 mg/kg, sc administered as single dose after 6 hrs of infection", "type": "ADME, organism-based", "set-up": "dose 10 mg/kg, route subcutaneous", "conditions": "in vivo", "how_it_was_run": "as §1"}, "[13]": {"assay": "Tmax in neutropenic BALB/cAnNCr mouse infected with Staphylococcus aureus at 10 mg/kg, sc administered as single dose after 6 hrs of infection", "type": "ADME, organism-based", "set-up": "dose 10 mg/kg, route subcutaneous", "conditions": "in vivo", "how_it_was_run": "as §1"}, "[14]": {"assay": "fT>MIC required for 50% inhibition of methicillin-susceptible Staphylococcus aureus 25923 infection in neutropenic BALB/cAnNCr mouse", "type": "functional"}, "Staphylococcus aureus [15]": {"test_system": "Staphylococcus aureus", "assay": "Antimicrobial activity against community acquired methicillin-resistant Staphylococcus aureus 147 infected in BALB/cAnNCr mouse assessed as decrease in bacterial density in lungs at 1 to 25 mg/kg, sc administered as 1 to 5 times/day after 24 hrs […] relative to control", "type": "functional", "conditions": "route subcutaneous", "how_it_was_run": "as §4"}, "[16]": {"assay": "fT>MIC required for stasis inhibition of community acquired methicillin-resistant Staphylococcus aureus 147 infection in neutropenic BALB/cAnNCr mouse", "type": "functional", "how_it_was_run": "as §3"}},
  "data": [
    {"smiles": "Nc1nc(/C(=N/O)C(=O)N[C@@H]2C(=O)N3C(C(=O)O)=C(/C=C4\\CCN([C@@H]5CCNC5)C4=O)CS[C@H]23)ns1", "note": "[CEFTOBIPROLE]", "values": [
      {"measurement": "Cmax", "setting": "[1]", "value": 38600, "unit": "ng/mL"},
      {"measurement": "AUC(0-inf)", "setting": "[2]", "value": 2570, "unit": "ng·h/mL"},
      {"measurement": "fAUC/MIC", "setting": "[3]", "value": 2},
      {"measurement": "fT>MIC", "setting": "[4]", "value": 15.5, "unit": "%"},
      {"measurement": "fT>MIC", "setting": "[5]", "value": 13.4, "unit": "%"},
      {"measurement": "fT>MIC", "setting": "[6]", "value": 7.6, "unit": "%"},
      {"measurement": "CL/F", "setting": "[7]", "value": 11.8, "unit": "mL/min/kg"},
      {"measurement": "log10cfu", "setting": "Staphylococcus aureus [8]", "value": 3.9},
      {"measurement": "CL/F", "setting": "[9]", "value": 16.2, "unit": "mL/min/kg"},
      {"measurement": "AUC(0-inf)", "setting": "[10]", "value": 35200, "unit": "ng·h/mL"},
      {"measurement": "MIC", "setting": "Staphylococcus aureus [11]", "value": 2, "unit": "µg/mL"},
      {"measurement": "Cmax", "setting": "[12]", "value": 2910, "unit": "ng/mL"},
      {"measurement": "Vd", "setting": "Mus musculus", "value": 0.38, "unit": "L/kg"},
      {"measurement": "Tmax", "setting": "[13]", "value": 9, "unit": "min"},
      {"measurement": "fT>MIC", "setting": "[14]", "value": 8.1, "unit": "%"},
      {"measurement": "log10cfu", "setting": "Staphylococcus aureus [15]", "value": 3.2},
      {"measurement": "fT>MIC", "setting": "[16]", "value": 14.9, "unit": "%"}
    ]}
  ]
}
